According to PMC2745822 (The Journal of pharmacology and experimental therapeutics, 2008):

Key:
M3 mAChR = M3 mAChR (Homo sapiens, UniProt P20309); assay: Calcium mobilization selectivity assay, CHO K1 cells expressing M3; type: cell-based; settings: 30 µM compound
How it was run: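 CHO K1 cells stably expressing rat M1 or human M3 or M5, coupled through endogenous Gq. Seeded 50,000 cells/well and held overnight in antibiotic-free medium at 37°C/5% CO2. Loaded with 2 µM Fluo-4 AM for 45 min at 37°C in HBSS/20 mM HEPES/2.5 mM probenecid, pH 7.4. […] Three independent experiments.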

[1] = tested on: amphetamine-induced hyperlocomotion in rats; assay: Amphetamine-induced hyperlocomotion; type: in vivo, rat; settings: 56.6 mg/kg i.p., 30-min pretreatment; 1 mg/kg s.c. amphetamine; 60 min
serotonin 2B receptor = serotonin 2B receptor (Homo sapiens, UniProt P41595); assay: Millipore GPCR Profiler functional screen, serotonin 2B receptor; type: cell-based; settings: full agonist CRC
How it was run: (§1)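 Outsourced functional screening paradigm covering 16 GPCRs, chosen as family A subtypes among the closest relatives of mAChRs. Test compound was assessed for agonist, antagonist and allosteric potentiator activity by its effect on full concentration-response curves of each receptor's agonist.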

M1 = target: T1, M1 (Homo sapiens, UniProt P11229); assay: Millipore GPCR Profiler functional screen, M1; type: cell-based; settings: full agonist CRC
T1 sequence (P11229 1-460): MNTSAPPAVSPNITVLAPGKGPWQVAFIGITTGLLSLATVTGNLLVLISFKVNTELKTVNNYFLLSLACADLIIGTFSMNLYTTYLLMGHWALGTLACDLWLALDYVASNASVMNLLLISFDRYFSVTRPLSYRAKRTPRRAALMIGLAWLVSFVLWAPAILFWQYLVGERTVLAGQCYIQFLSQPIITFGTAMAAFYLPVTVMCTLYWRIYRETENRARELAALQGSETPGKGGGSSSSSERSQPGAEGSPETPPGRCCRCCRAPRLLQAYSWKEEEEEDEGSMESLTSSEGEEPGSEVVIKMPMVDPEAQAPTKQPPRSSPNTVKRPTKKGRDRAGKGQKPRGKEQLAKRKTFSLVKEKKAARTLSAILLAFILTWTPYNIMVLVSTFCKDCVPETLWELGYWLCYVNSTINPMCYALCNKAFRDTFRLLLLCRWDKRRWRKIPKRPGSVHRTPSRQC

human M4 = target: T2, human M4 (Homo sapiens, UniProt P08173); assay: Millipore GPCR Profiler functional screen, human M4; type: cell-based; settings: full agonist CRC
T2 sequence (P08173 1-479): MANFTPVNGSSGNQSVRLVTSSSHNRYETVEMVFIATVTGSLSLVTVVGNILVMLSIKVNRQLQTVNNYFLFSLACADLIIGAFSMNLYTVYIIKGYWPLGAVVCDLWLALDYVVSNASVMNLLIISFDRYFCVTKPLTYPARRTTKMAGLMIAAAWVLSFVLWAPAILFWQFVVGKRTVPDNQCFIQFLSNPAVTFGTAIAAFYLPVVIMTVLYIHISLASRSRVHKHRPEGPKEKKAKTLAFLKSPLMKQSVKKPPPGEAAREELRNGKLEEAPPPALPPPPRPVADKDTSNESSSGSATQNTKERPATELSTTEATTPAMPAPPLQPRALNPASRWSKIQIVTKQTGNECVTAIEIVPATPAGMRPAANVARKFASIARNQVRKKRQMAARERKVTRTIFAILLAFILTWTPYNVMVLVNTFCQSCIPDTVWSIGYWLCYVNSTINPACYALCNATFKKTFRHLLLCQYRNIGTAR
How it was run: as §1

M2 mAChR = target: T3, M2 mAChR (Homo sapiens, UniProt P08172); assay: Calcium mobilization selectivity assay, CHO K1 cells expressing M2-Gqi5; type: cell-based; settings: 30 µM compound
T3 sequence (P08172 1-466): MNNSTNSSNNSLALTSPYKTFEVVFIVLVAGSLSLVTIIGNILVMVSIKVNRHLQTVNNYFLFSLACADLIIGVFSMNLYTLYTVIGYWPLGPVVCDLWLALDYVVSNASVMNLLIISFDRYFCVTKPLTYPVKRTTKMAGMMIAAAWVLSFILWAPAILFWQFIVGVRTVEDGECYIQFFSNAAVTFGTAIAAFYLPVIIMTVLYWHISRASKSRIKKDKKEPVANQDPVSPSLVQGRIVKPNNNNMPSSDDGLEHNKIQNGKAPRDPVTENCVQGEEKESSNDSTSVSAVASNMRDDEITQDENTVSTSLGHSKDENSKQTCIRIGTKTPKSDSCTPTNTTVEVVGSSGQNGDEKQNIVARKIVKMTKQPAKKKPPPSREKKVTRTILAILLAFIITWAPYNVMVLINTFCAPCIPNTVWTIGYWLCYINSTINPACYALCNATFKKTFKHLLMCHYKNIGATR
How it was run: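 CHO K1 cells stably co-expressing human M2 and chimeric Gqi5, grown with 500 µg/ml hygromycin B. Seeded 60,000 cells/well and kept overnight in antibiotic-free medium at 37°C/5% CO2. Loaded with 2 µM Fluo-4 AM for 45 min at 37°C in HBSS/HEPES/probenecid buffer, pH 7.4. […] Three independent experiments.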

panel of 16 GPCRs = assay: Millipore GPCR Profiler functional panel; type: cell-based
How it was run: as §1

[2] = Brain and plasma exposure pharmacokinetic profiling; type: in vivo, rat; settings: male rats, 56.6 mg/kg i.p.; mean ± S.E.M., n = 3
How it was run: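 Male Sprague-Dawley rats (225–250 g), fasted overnight. Test compound dissolved at 56.6 mg/ml in 10% Tween 80/water, pH ~7.0 (1 N NaOH), sonicated, and given at 56.6 mg/kg i.p. Brain and trunk plasma taken at 0.5, 1, 2 and 4 h, three rats per time point. Brain homogenized in acetonitrile/methanol and plasma precipitated with acidified acetonitrile, both with internal standard. Analyzed by positive-ESI LC-MS-MS, linear 50 ng/ml–100 µg/ml. AUC0-∞ by trapezoidal method.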

[3] = target: T4, human M4 muscarinic receptor (Homo sapiens, UniProt P08173)
T4 sequence (P08173 1-479): T2 sequence (P08173 1-479)

log P = type: physicochemical
GABAA receptors = assay: MDS Pharma LeadProfiling Screen, flunitrazepam binding; settings: 10 µM
[4] = tested on: panel of 68 discrete GPCRs, ion channels, transporters, and enzymes; assay: MDS Pharma LeadProfiling Screen radioligand binding panel; settings: 10 µM; for VU0152099 with the single exception of GABAA receptors

Sequence of serotonin 2B receptor (P41595 whole entry): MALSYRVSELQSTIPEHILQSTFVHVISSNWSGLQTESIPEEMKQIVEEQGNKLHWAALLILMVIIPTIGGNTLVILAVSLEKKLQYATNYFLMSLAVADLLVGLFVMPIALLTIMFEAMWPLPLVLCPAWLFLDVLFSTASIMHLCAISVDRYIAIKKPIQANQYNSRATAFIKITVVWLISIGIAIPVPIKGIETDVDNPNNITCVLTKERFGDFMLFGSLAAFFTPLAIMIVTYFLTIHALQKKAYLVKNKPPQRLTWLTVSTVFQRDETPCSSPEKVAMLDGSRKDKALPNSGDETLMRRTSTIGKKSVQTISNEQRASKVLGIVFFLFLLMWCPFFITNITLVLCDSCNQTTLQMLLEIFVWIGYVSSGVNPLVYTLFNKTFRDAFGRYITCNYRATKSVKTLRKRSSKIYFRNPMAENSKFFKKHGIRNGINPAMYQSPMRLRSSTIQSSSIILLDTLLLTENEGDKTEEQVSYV
Sequence of M3 mAChR (P20309 whole entry): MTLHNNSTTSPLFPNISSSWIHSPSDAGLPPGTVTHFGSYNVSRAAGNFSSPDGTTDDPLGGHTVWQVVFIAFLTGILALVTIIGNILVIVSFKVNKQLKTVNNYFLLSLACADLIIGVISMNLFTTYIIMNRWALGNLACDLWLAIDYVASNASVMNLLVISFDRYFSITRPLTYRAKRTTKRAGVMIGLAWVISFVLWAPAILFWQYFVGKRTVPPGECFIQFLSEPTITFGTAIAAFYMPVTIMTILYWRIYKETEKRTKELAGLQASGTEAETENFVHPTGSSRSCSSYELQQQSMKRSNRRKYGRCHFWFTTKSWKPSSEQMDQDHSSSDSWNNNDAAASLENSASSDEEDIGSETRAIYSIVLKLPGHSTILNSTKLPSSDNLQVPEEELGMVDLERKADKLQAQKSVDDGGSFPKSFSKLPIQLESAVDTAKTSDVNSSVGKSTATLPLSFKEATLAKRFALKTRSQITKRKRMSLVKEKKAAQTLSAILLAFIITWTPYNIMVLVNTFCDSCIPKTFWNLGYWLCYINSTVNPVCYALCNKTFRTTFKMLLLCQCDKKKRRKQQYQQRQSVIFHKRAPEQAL

Compound: Cc1cc(C)c2c(N)c(C(=O)NCc3ccc4c(c3)OCO4)sc2n1 [VU0152099, 3-amino-N-(benzo[d][1,3]dioxol-5-ylmethyl)-4,6-dimethylthieno[2,3-b]pyridine carboxamide]
- shift in the ACh CRC at M3 (M3 mAChR): No shift in the ACh CRC was observed
- effect on amphetamine-induced hyperlocomotion [1]: produced robust decreases in amphetamine-induced hyperlocomotion
- antagonist activity at serotonin 2B receptor (serotonin 2B receptor): weak antagonist activity at serotonin 2B receptor
- potentiator activity at M1 (M1): had no potentiator activity at M1
- potentiation of ACh-induced activation of human M4 (human M4): induced a robust potentiation of ACh-induced activation of human M4
- shift in the ACh CRC at M2-Gqi5 (M2 mAChR): No shift in the ACh CRC was observed
- agonist activity, compound alone (panel of 16 GPCRs; data not shown): no agonist activity at any receptor studied
- allosteric potentiator activity at the other GPCR subtypes (panel of 16 GPCRs; full agonist CRCs): had no allosteric potentiator activity at any of the other GPCR subtypes tested
- AUC brain / AUC plasma [2]: 0.39 ± 0.01
- Mean AUC (0-∞) brain [2]: 4751.80 ± 666.17 ng·h/g
- Mean AUC(0-∞) plasma [2]: 11928.00 ± 1472.36 ng·h/mL
- t1/2 brain [2]: 1.25 ± 0.023 h
- t1/2 plasma [2]: 1.66 ± 0.39 h
- leftward shift in the ACh CRC ([3]; 10 µM compound): ≈ 30 fold
- maximal response to ACh ([3]; in presence of compound): approximately 130%
- log P (log P): 3.65
- displacement of flunitrazepam binding (GABAA receptors): 51%
- displacement of binding, all targets tested [4]: less than 50%
